Data reported in the EternaBench riboswitch data.

System: MS2 coat protein
Test: apparent Kd, MS2 coat protein; higher = weaker binding; RNA-MaP array; FMN 200 µM where present
In short: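 Apparent Kd: the median of filtered binding-curve fits from single clusters. Designs were transcribed on Illumina sequencing-chip clusters by stalled E. coli RNA polymerase and titrated with SNAP-549-labelled MS2 coat protein from 0.7 or 1.5 nM, doubling to 3 µM, in 100 mM Tris-HCl pH 7.5, 80 mM KCl, 4 mM MgCl2, BSA, DTT, yeast tRNA and Tween-20. Each series ran without and then with constant ligand, and green signal was normalised to red-channel RNA signal and control-cluster median Fmax.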

[1] = designed as: ON switch for flavin mononucleotide, no ligand
[2] = ligand present: flavin mononucleotide, designed as: ON switch for flavin mononucleotide
[3] = designed as: OFF switch for flavin mononucleotide, no ligand
[4] = ligand present: flavin mononucleotide, designed as: OFF switch for flavin mononucleotide

| Sequence | apparent Kd [1] [nM] | apparent Kd [2] [nM] | apparent Kd [3] [nM] | apparent Kd [4] [nM] |
| --- | --- | --- | --- | --- |
| ACCAACAGGGUUGGUACCGGCGCGCAGGAUAUGCUUGCCUACAUGAGGAUCACCCAUGUCUAAAUGCAGAAGGGUGAGCUGAGC | 193 | 114 |  |  |
| GCACUUAGAGUUGAACCGUUUCUAACAUGAGGAUCACCCAUGUAGGAUAUGCUAAUAGUAUUGAAGCAGAAGGACAAUAAGUGC |  |  | 4.59 | 5.01 |
| AAAUUUUGUCAAGGAUAUGUAUAAAAGAGAAGAAAACAUGAGGAUCACCCAUGUAUAUGGUGGGAACAGAAGGUGAUUAAGUAA |  |  | 354 | 271 |
| GCACGCUGGCGAGGAUAUAGACAUGAGGAUCACCCAUGUGGCGCACAUCGGGCCCUAGUCCUCAGCUAGAAGGCGCCUGUGAUA |  |  | 328 | 228 |
| AACAUCCAAGCGCCCGGGUGGAGGAGAAGGCGGACAUGAGGAUCACCCAUGUGCAGCCACAAGUCCGAGGAUAUCCUUUGUGUU |  |  | 10.6 | 20.2 |
| CUGAUGUUAGGAUAUCAGGCGCCCGCCACUAGCAAGGCGCAUGAGAAGGGACAUGAGGAUCACCCAUGUAGUAA |  |  | 28.1 | 50 |
| ACCGGGUACACAGGAUAUCACGUCCUGACAUGAGGAUCACCCAUGUCGGUCUGAGAAGGGUGGUCCCGCAGCCGACUGUGAUGG | 254 | 27.3 |  |  |
| ACGUAUCAUGUCAGGAUAUAGCUAGCUACGGCUAGCUAGAAGGGACAUGAGGAUCACCCAUGUCAAAGAUACGU |  |  | 14 | 19 |
| UAUAUAUAGUAAGGAUAUGUAUUUGUUUUAUAAACAGAAGGUACUGACAUGAGGAUCACCCAUGUUUUAGUGUGGGCAUGUAGA |  |  | 39.5 | 41.4 |
| UUAAGGGACUGAGGAUAUACAUGAAUUAUUUUUGUAGAAGGCAGAUUGUUAGUUUAUUCACUAUACAUGAGGAUCACCCAUGUU |  |  | 27.4 | 20.1 |
| CAUUCAAGCCAGAAGGAGUACACUACAUGAGGAUCACCCAUGUCUAAUACUAGGAUAUGGGCAUCUGGUAAUGUCUAAGGUGCG | 111 | 128 |  |  |
| AGCCGAGUAGGAUAUGCAUACUUACAGGAAAGCUGUAUGGUACAUGAGGAUCACCCAUGUAGAAGGGCUCUGAA |  |  | 25 | 21.2 |
| UUGCCUCAGAACAUGAGGAUCACCCAUGUGCUGCGGGCAACGUAGGAUAUGAUGGUUCGAUACCAUCAGAAGGAUGAUGGUACC | 5.42 | 5.22 |  |  |
| GAUGAGGUAGGAUAUACGAGAAGAUAGGGUAGAUAGAUAACACAUGAGGAUCACCCAUGUAGAAGGACCAGUAG |  |  | 34.5 | 79.8 |
| AAUCAGCGAGGAUAUACAGAUUCUGGGUGCGGCUCGGCGAGACAUGAGGAUCACCCAUGUAGAAGGUGCUAGCC |  |  | 37.9 | 43.8 |
| AGAAAUAAAAGAGAGGAUAUCCAAAAGAAAACAUGAGGAUCACCCAUGUAAAAGAAAAUAAAAUGGGAGAAGGCUCAAAAUAAAGA | 115 | 22.6 |  |  |
| UGGGUCCCAGUCAGGAUAUCGUGCUUUUACAUGCACGAGAAGGGACAUGAGGAUCACCCAUGUCAAGGCGGUCA |  |  | 102 | 330 |
| CCUAAACAUGAGGAUCACCCAUGUGAGGAUAUGAUGCAGCAGUGGUCUACGCUGUGCAUCAGAAGGUACAUGGU |  |  | 80.8 | 120 |
| GACGCUAAAGGAUAUACAUGAGGAUCACCCAUGUUGAGGAAGGUUAGAUGAGGAGUAAGUAGAAGGUUAGGCGA |  |  | 38 | 35.6 |
| GAAUAGGCAGGAUAUACAUGAGGAUCACCCAUGUGCCUGCGAAAGGUACGUUCGAAAGGUAGAAGGGCCUAAAC |  |  | 12.1 | 17.1 |
| CCGUUACAUGAGGAUCACCCAUGUGAGGAUAUCGGUGUGACUGGCAGCGUGCGGGACUCGAGAAGGCGCUUGGC |  |  | 48.5 | 48.4 |
| UAUAUAUAAUAUAUUAACAUGAGGAUCACCCAUGUCGCUAGACAGGAUAUAUUUAAUAUUAUAAAGUAGAAGGGUCAUAUAAUU | 50.5 | 64.8 |  |  |
| UAACGACACGCAGGAUAUCUAACAUGAGGAUCACCCAUGUCAGAUGACAGGGUCGCUUUACUGGCAGAGAAGGGCGAUCGAUAC |  |  | 7.44 | 11.2 |
| GGGCUCGGAGGAUAUACAUGAGGAUCACCCAUGUACUCGGGCUCUAUUGGGCUCGGGUGUAGAAGGUCGGGCUC |  |  | 14.9 | 14.6 |
| AAAAUAAGAACAGGAUAUGUGGGUUCGAAGAGUAAAGCUCUCCACAUGAGGAUCACCCAUGUGCCACAGAAGGGUUCGGGUGAU | 58 | 11.8 |  |  |
| GGUCCUUCUGUUAGGAUAUGCUUUGGGCUUCCGCAGUAGAAGGAACAUGAGGAUCACCCAUGUCCGAUGCCGUC |  |  | 86 | 88.1 |
| UUCGUGCAGCUUUGCUGUACGCGUACAUGAGGAUCACCCAUGUAGGAUAUGGUAGGCAAAGCUUACUAGAAGGAUAUAGUGAUU |  |  | 9.34 | 9.4 |
| AAGGAGUGAGGAUAUACAUGAGGAUCACCCAUGUUGAUGGAAACGUCAGAGAAAGAAGGUAGAAGGCACAAGAA |  |  | 56.7 | 58.5 |

| Sequence | apparent Kd [1] [nM] | apparent Kd [2] [nM] | apparent Kd [3] [nM] | apparent Kd [4] [nM] |
| --- | --- | --- | --- | --- |
| CCGAAUGUCACAGGAUAUGGUCCGGGCUCGCGACCAGAAGGGUGAUCUCACAUGAGGAUCACCCAUGUGUAGGCGUUAGGCUAC | 36.3 | 260 |  |  |
| UUCACCUUAUUUUACAUGAGGAUCACCCAUGUUUUUUUUACGUAGGAUAUCGAUGCUUGUUUAUUCGAGAAGGACGAUGUAAGU | 36.6 | 32.4 |  |  |
| UUCUGUGCCCAAAGUUAAAGCACAUGAGGAUCACCCAUGUGAAAGGAUAUGUGGCGUGUAACGUUAUAGAAGGUUCACAAACAA |  |  | 31.9 | 105 |
| UUGGACGCCGUAGGAUAUGUAGGAUAUUCCUACAUGAGGAUCACCCAUGUUGACAUGGAAGAAGGACAGAAGGACGAUGUCCAU | 277 | 4.78 |  |  |
| AAUAAGUGAGGAUAUGCGUCUGGUCCCGGGAGGGCUAUAUAACAUGAGGAUCACCCAUGUAGAAGGCACAAUAA |  |  | 16.8 | 13.9 |
| CUGAGGAAGAGAGAGGAUAUCCAAAGGAAAACAUGAGGAUCACCCAUGUAAAAGGUAGGAAAUUGGGAGAAGGCUCAAGAGAGAG | 43.6 | 38.5 |  |  |
| AAAAAGGCAGGAUAUACAAAACAGGGAAACCUGAAAAGGAAACAUGAGGAUCACCCAUGUAGAAGGGCCAAGAA |  |  | 24.9 | 35.3 |
| GCAGGUUAAGUCAGGAUAUACCUAUGGAUACAUAGGUAGAAGGGACAUGAGGAUCACCCAUGUGCCUCGCCUGC |  |  | 17.7 | 69.3 |
| GGUCGUCAAGUCAGGAUAUCGUAUAGUAGAUGUAACGAGAAGGGACAUGAGGAUCACCCAUGUCGUCUCAUCAG |  |  | 18.9 | 25.8 |
| GGAUCGAGUGUGAGGAUAUGCUGGUCCUUGGAUCAGCAGAAGGCACAUGAGGAUCACCCAUGUGUUCCCGAUCC |  |  | 43.6 | 626 |
| AGCCUACAUGAGGAUCACCCAUGUCAGGAUAUCUCGCAACGUGUCAAGUUCACGUCGCAGAGAAGGGACUCGGG |  |  | 55.7 | 54 |
| UCCUACAUCGGAGGAUAUCAUGUGUAAACAUGAGGAUCACCCAUGUCGUACGAGAGUACGGAGAUUGAGAAGGCCGAUGUAGGU | 96 | 17.2 |  |  |
| GUAAAUCAUGUAGGAUAUGCAUGGCGAAGCUACGCAGAAGGACAUGAGGAUCACCCAUGUGCUAGCUACCGAGUUCGGUGGCAA |  |  | 77.1 | 354 |
| CUUUUGUGAGGAUAUUCGUAGUAGGGUCAUGGCACUAUUAUGAAGAAGGCACAUGAGGAUCACCCAUGUACCUU |  |  | 15.3 | 26.8 |
| CUUGUGUUAGGAUAUGCGCCCUGAAGUAGAAGGGCCAGAGAGCAGAAGGAACAUGAGGAUCACCCAUGUGUGAC |  |  | 59.7 | 56.5 |
| UUAUGUGUUGUAGGAUAUCAUUAGAUUUGUAAUUUAAUUGUAAUUUAUAUAUGAGAAGGACAUUUACAUGAGGAUCACCCAUGU |  |  | 22.3 | 13.4 |
| AUAGAAGUCUAGAAGGACCUAGCUGUAUACCGUCGAGGUAUAUAGCUAGGUAGGAUAUGGGACAUGAGGAUCACCCAUGUGUUG | 32.9 | 9.19 |  |  |
| GGUACUCAAAGAGUACAAGGACGAACAUGAGGAUCACCCAUGUAGGAUAUGCUACUCAAAGAGUAGCAGAAGGACAUGUGCAGC |  |  | 25.6 | 73 |
| GUGCAGGUAGGAUAUACGUGAGAGCCUUGUGGGCGUCUGGUACAUGAGGAUCACCCAUGUAGAAGGACCGGGCU |  |  | 21.3 | 77.5 |
| CUAUGAACGAUAGGAUAUACUGAGGUUGAGUGGGUAGAAGGAUCGAUAGUGGAGAAGACAUGAGGAUCACCCAUGUUAUGGAUU | 552 | 170 |  |  |
| GUAGCAUACCGAGGAUAUUCAUACCCGAAAGGGACAUGAGGAUCACCCAUGUGGCGAAAGCCUUGGGAGAAGGCGGAAUGCUAC | 580 | 24.4 |  |  |
| ACAUGAGGAUCACCCAUGUACAUGGGUUUAAUUGUUUGUUACUAGGAUAUGUAUUUGAAUUUACAACAGAAGGAGUAUUAAUGU |  |  | 985 | 414 |
| CUAGCUAUCGGAGGAUAUCCUCAGCGGAAACGCACAUGAGGAUCACCCAUGUAAAUAAAUAAUUUGGAGAAGGCCGAUAGCUAG | 294 | 19.2 |  |  |
| GAUCUGGCAGGAUAUACAUGAGGAUCACCCAUGUGCGAGCUAGCGAAAGCUAGCUCAGGUAGAAGGGUCAGAUC |  |  | 12.7 | 15.5 |
| ACCUAGACUAGGCCCACGGCAUCACAGGAUAUGCCGAUCACAUGAGGAUCACCCAUGUCAACUCCGCAGAAGGGUGAUAUCGUG | 179 | 14.1 |  |  |
| GCCAUCGUAUGAGGAUAUGGCACCGAAACGGUGCCAGAAGGCAUGUCAAUUGACAUGAGGAUCACCCAUGUAUUAUCGAUGGCA | 857 | 89 |  |  |
| CAGUCUACAGGAUAUACAUGAGGAUCACCCAUGUGUAUUCACUUUCAGUAAUCCAUAUGUAGAAGGGUAGACUG |  |  | 16.9 | 34.2 |
